Assay results as given in ChEMBL document CHEMBL4808174, “Exploring Heteroaromatic Rings as a Replacement for the Labile Amide of Antiplasmodial Pantothenamides” (J Med Chem, 2021).
Active and inactive are the calls of the source. No cut-off for these calls is given here.

Assays:
[1] = system: Plasmodium falciparum; assay: Antiplasmodial activity against ring stage Plasmodium falciparum 3D7 infected in human erythrocytes assessed as inhibition of parasite growth incubated for 96 hrs in presence of 1 uM pantothenate by SYBR Green I dye based fluorescence assay; format: functional, organism-based; settings: 3D7, Erythrocyte
In short: (§1)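 P. falciparum 3D7 ring stages at 0.5% parasitemia and 1% hematocrit in Albumax II medium. Where specified, 100 μM sodium pantothenate was added. Incubation 96 h, then freeze-thaw and SYBR Safe lysis-buffer fluorescence. Chloroquine 0.25-25 μM served as zero-proliferation control. Experiments in triplicate; 100 μM pantothenate data from two experiments.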

[2] = Selectivity index, ratio of IC50 for human HFF cells to IC50 for Plasmodium falciparum in presence of 1 uM pantothenate; format: toxicity; settings: HFF cells versus Plasmodium falciparum, read-out: Ratio IC50
In short: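 HFF cells grown 3-4 days in RPMI 1640 with 10% bovine calf serum and antibiotics, with compound up to 200 μM; SYBR Safe-based read-out. Selectivity index = HFF IC50 divided by P. falciparum IC50 at 1 μM pantothenate. Where HFF inhibition stayed below 50%, 200 μM (or 100 μM) was used as the HFF value to set limits.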

[3] = Antiproliferative activity against human HFF cells assessed as cell proliferation at 100 uM incubated for 3 to 4 days in presence of 1 uM pantothenate by SYBR assay
[4] = Antiproliferative activity against human HFF cells assessed as cell proliferation at 200 uM incubated for 3 to 4 days in presence of 1 uM pantothenate by SYBR assay
[5] = system: Plasmodium falciparum; assay: Antiplasmodial activity against ring stage Plasmodium falciparum 3D7 infected in human erythrocytes assessed as inhibition of parasite growth at 100 uM pretreated with compound followed by parasite infection by SYBR Green I dye based fluorescence assay; format: functional, organism-based; settings: Erythrocyte
[6] = system: Plasmodium falciparum; assay: Antiplasmodial activity against ring stage Plasmodium falciparum 3D7 infected in human erythrocytes assessed as inhibition of parasite growth incubated for 96 hrs in presence of 100 uM pantothenate by SYBR Green I dye based fluorescence assay; format: functional, organism-based; settings: 3D7, Erythrocyte; in short: as §1
[7] = system: Plasmodium knowlesi; assay: Antiplasmodial activity against Plasmodium knowlesi infected in human erythrocytes assessed as inhibition of parasite growth incubated for 72 hrs in presence of 1 uM pantothenate by SYBR Green I dye based fluorescence assay; format: functional, organism-based; settings: Erythrocyte
[8] = Metabolic stability in mouse liver microsomes assessed as half life at 1 uM in presence or absence of NADPH regenerating system by LC-MS analysis; format: ADME, Microsome
In short: (§2)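 Stability in mouse or human liver microsomes was measured with and without an NADPH-regenerating system, giving in vitro t1/2 and intrinsic clearance in μL/min/mg protein.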

[9] = Metabolic stability in human liver microsomes assessed as half life at 1 uM in presence or absence of NADPH regenerating system by LC-MS analysis; format: ADME, Microsome; in short: as §2
[10] = Metabolic stability in mouse liver microsomes assessed as intrinsic clearance at 1 uM in presence or absence of NADPH regenerating system measured per mg protein by LC-MS analysis; format: ADME, Microsome; settings: read-out: CLH; in short: as §2
[11] = Metabolic stability in human liver microsomes assessed as intrinsic clearance at 1 uM in presence of absence of NADPH regenerating system measured per mg protein by LC-MS analysis; format: ADME, Microsome; settings: read-out: CLH; in short: as §2
[12] = Drug degradation in mouse liver microsomes in absence of NADPH after 60 mins; format: ADME, Microsome; settings: read-out: Drug degradation
In short: (§3)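 Degradation in mouse or human liver microsomes was followed over 60 min, with and without an NADPH-regenerating system.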

[13] = Drug degradation in mouse liver microsomes in presence of NADPH after 60 mins; format: ADME, Microsome; settings: 1 h; in short: as §3
[14] = system: Plasmodium berghei; assay: Antiplasmodial activity against Plasmodium berghei ANKA infected in BALB/c mouse model of malaria assessed as reduction in parasitemia at 100 mg/kg/day, ip for 2 days by Giemsa staining based flow cytometry analysis; format: functional, organism-based; settings: time 2.0 day
In short: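 Female BALB/c mice, 8-12 weeks, infected ip with 1 × 10⁵ P. berghei ANKA-infected erythrocytes. Once parasitemia reached 0.4-1.5% (5 mice per group), 100 mg/kg was given ip in 150 mM NaCl containing 20.9% v/v DMSO; second dose at 24 h. Daily tail-bleed parasitemia was read by Giemsa-stained thin smear or by flow cytometry (JC-1, Hoechst 33342, anti-CD45/CD71/TER119).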

[15] = Drug concentration in BALB/c mouse plasma at 100 mg/kg/day, ip measured after 3 hrs; format: ADME, organism-based; settings: whole blood, in the assay text read “whole blood” for “plasma”
In short: (§4)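 Dosing was 100 mg/kg ip in P. berghei-infected female BALB/c mice, repeated at 24 h. 10 μL tail whole blood was sampled by microsampling device at 3 h, at ~24 h (before the second dose) and at 48 h. Samples were extracted with 80% acetonitrile using diazepam as internal standard and quantified by LC-MS MRM against a spiked-blood standard curve of 5 ng/mL-20 μg/mL. LLQ was 16 or 17 nM. Mean of five mice.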

[16] = Drug concentration in BALB/c mouse plasma at 100 mg/kg/day, ip measured after 1 day; format: ADME, organism-based; settings: whole blood, in the assay text read “whole blood” for “plasma”; in short: as §4
[17] = Drug concentration in BALB/c mouse plasma at 100 mg/kg/day, ip measured after 2 days; format: ADME, organism-based; settings: whole blood, in the assay text read “whole blood” for “plasma”; in short: as §4
[18] = system: Plasmodium falciparum; assay: Antiplasmodial activity against ring stage Plasmodium falciparum 3D7 infected in human erythrocytes assessed as inhibition of parasite growth incubated for 10 hrs by SYBR Green I dye based fluorescence assay; format: functional, organism-based; settings: Erythrocyte
In short: (§5)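 Triple-sorbitol-synchronized 3D7 ring-stage cultures at 0.5% parasitemia and 1% hematocrit were exposed to compound at ten concentrations at 37 °C in 96% N₂, 3% CO₂, 1% O₂. After 5, 10, 24 or 48 h, cells were washed three times and resuspended without compound. Total culture time 96 h, then SYBR Safe fluorescence. Three experiments in triplicate.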

[19] = system: Plasmodium falciparum; assay: Antiplasmodial activity against ring stage Plasmodium falciparum 3D7 infected in human erythrocytes assessed as inhibition of parasite growth incubated for 24 hrs by SYBR Green I dye based fluorescence assay; format: functional, organism-based; settings: Erythrocyte; in short: as §5
[20] = system: Plasmodium falciparum; assay: Antiplasmodial activity against ring stage Plasmodium falciparum 3D7 infected in human erythrocytes assessed as inhibition of parasite growth incubated for 48 hrs by SYBR Green I dye based fluorescence assay; format: functional, organism-based; settings: Erythrocyte; in short: as §5
[21] = Apparent permeability of the compound across apical to basolateral side in human Caco-2 cells at 20 uM
[22] = system: Plasmodium falciparum; assay: Antiplasmodial activity against ring stage Plasmodium falciparum NF54 infected in human erythrocytes assessed as inhibition of parasite growth incubated for 72 hrs in presence of pantothenate by SYBR Green dye based fluorescence assay; format: functional, organism-based; settings: NF54, Erythrocyte
[23] = Drug degradation in human liver microsomes after 60 mins; format: ADME, Microsome; settings: read-out: Drug degradation; in short: as §3
[24] = Drug degradation in mouse liver microsomes after 60 mins; format: ADME, Microsome; settings: read-out: Drug degradation; in short: as §3

SMILES | IC50 [1] | selectivity ratio at 1 µM [2] | proliferation at 100 µM [3] | proliferation at 200 µM [4] | further results
CCCCCc1cc(CNC(=O)[C@H](O)C(C)(C)CO)n[nH]1 | 7400 nM | > 27 | 88% | 89% | 
CCCCCc1nnc(CNC(=O)[C@H](O)C(C)(C)CO)[nH]1 | 40000 nM | > 5 | 84% | 71% | 
CCCCCc1cc(CNC(=O)[C@H](O)C(C)(C)CO)no1 | 160 nM | > 1200 | 104% | 71% | Activity [5]: inactive; IC50 [6]: > 1000 nM; IC50 [7]: 6.1 nM; half-life at 1 µM [8]: 0.55 h; half-life at 1 µM [9]: 2.53 h; microsomal CLint at 1 µM [10]: 53 µL/min/mg; microsomal CLint at 1 µM [11]: 11 µL/min/mg; metabolised at 1 h [12]: 20%; Stabilty [13]: Unstable; Activity [14]: inactive; concentration at 3 h [15]: 72 nM; concentration at 24 h [16]: < 17 nM; concentration at 48 h [17]: < 17 nM; Activity [18]: inactive; Activity [19]: Active; Activity [20]: Active; Papp A→B at 20 µM [21]: 55 ×10⁻⁶ cm/s
CCCCCc1cc(CCNC(=O)[C@H](O)C(C)(C)CO)on1 | 4800 nM | > 41 | 97% | 95% | 
CCCCCCc1cc(CNC(=O)[C@H](O)C(C)(C)CO)on1 | 2200 nM | > 90 | 97% | 87% | 
CCCCc1cc(CNC(=O)[C@H](O)C(C)(C)CO)on1 | 190 nM | > 1000 | 97% | 101% | 
CCCCCc1noc(CNC(=O)[C@H](O)C(C)(C)CO)n1 | 5300 nM | > 37 | 91% | 90% | 
CCCCCc1ncc(CNC(=O)[C@H](O)C(C)(C)CO)o1 | 80000 nM | 1.2 | 87% | 35% | 
CCCCCCn1cc(CNC(=O)[C@H](O)C(C)(C)CO)nn1 | 55 nM |  |  |  | 
CCCCCn1cnc(CNC(=O)[C@H](O)C(C)(C)CO)n1 | > 100000 nM |  | 101% | 106% | 
CCCCCn1cnc(CNC(=O)[C@H](O)C(C)(C)CO)c1 | 14000 nM | > 14 | 91% | 103% | 
CCCCCc1nnc(CNC(=O)[C@H](O)C(C)(C)CO)o1 | 71000 nM | > 2.8 | 108% | 91% | 
CCCCCn1ncc(CNC(=O)[C@H](O)C(C)(C)CO)n1 | 28000 nM | > 7.1 | 97% | 103% | 
CCCCCc1cc(CNC(=O)[C@H](O)C(C)(C)CO)on1 | 630 nM | > 310 | 100% | 88% | IC50 [6]: > 12000 nM
CCCCc1cc(CNC(=O)[C@H](O)C(C)(C)CO)no1 | 72 nM | > 2700 | 95% | 74% | 
CCCCCc1nc(CNC(=O)[C@H](O)C(C)(C)CO)no1 | 1800 nM | > 110 | 111% | 100% | IC50 [6]: > 12000 nM
CCCCCCc1cc(CNC(=O)[C@H](O)C(C)(C)CO)no1 | 240 nM | > 830 | 78% | 60% | 
CCN(CC)CCCC(C)Nc1ccnc2cc(Cl)ccc12 (stereo not drawn) |  |  |  |  | Activity [5]: inactive
NNC(=O)N1C(=O)c2cc(S(=O)(=O)[O-])cc3c(N)c(S(=O)(=O)[O-])cc(c23)C1=O.[Li+].[Li+] [LUCIFER YELLOW] |  |  |  |  | Papp A→B at 20 µM [21]: < 1 ×10⁻⁶ cm/s
CC(C)(CO)[C@@H](O)C(=O)NCc1cc(CCc2ccccc2)on1 | 5900 nM | > 33 | 94% | 95% | 
CCCCCn1cc(CNC(=O)[C@H](O)C(C)(C)CO)cn1 | 34000 nM | > 5 | 102% | 85% | 
CCCCCC(=O)NCCNC(=O)[C@H](O)C(C)(C)CO |  |  |  |  | IC50 [22]: 630 nM
CC(C)(CO)[C@@H](O)C(=O)NCc1cc(CCc2ccccc2)no1 | 11000 nM | > 18 | 102% | 113% | 
CC(C)NCC(O)COc1cccc2ccccc12 (stereo not drawn) [PROPRANOLOL] |  |  |  |  | Papp A→B at 20 µM [21]: 49 ×10⁻⁶ cm/s
CCCCCc1cnc(CNC(=O)[C@H](O)C(C)(C)CO)o1 | 23000 nM | > 8.6 | 98% | 82% | 
CCCCCc1nnc(CNC(=O)[C@H](O)C(C)(C)CO)s1 | 960 nM | > 200 | 90% | 88% | IC50 [6]: 26000 nM
CCCCCn1cc(CNC(=O)[C@H](O)C(C)(C)CO)nn1 | 56 nM | > 3500 | 88% | 77% | Activity [5]: inactive; IC50 [6]: > 250 nM; IC50 [7]: 28 nM; half-life at 1 µM [8]: > 4.25 h; half-life at 1 µM [9]: > 4.25 h; microsomal CLint at 1 µM [10]: < 7 µL/min/mg; microsomal CLint at 1 µM [11]: < 7 µL/min/mg; metabolised at 1 h [23]: < 15%; metabolised at 1 h [24]: < 15%; Activity [14]: inactive; concentration at 3 h [15]: 1100 nM; concentration at 24 h [16]: < 16 nM; concentration at 48 h [17]: < 16 nM; Activity [18]: inactive; Activity [19]: Active; Activity [20]: Active; Papp A→B at 20 µM [21]: 13 ×10⁻⁶ cm/s
CCCCCc1ccc(CNC(=O)[C@H](O)C(C)(C)CO)s1 | 2800 nM | 35 | 58% | 16% | 
